Laboratory results from ChEMBL document CHEMBL1134050, “Phenyl benzenesulfonamides are novel and selective 5-HT6 antagonists: identification of N-(2,5-dibromo-3-fluorophenyl)-4-methoxy-3-piperazin-1-ylbenzenesulfonamide (SB-357134)” (Bioorg Med Chem Lett, 2001).
pKi: −log10 of the molar value. One block for each compound: values may come before it.

Columns and labels:
[1] = molecular target: 5-hydroxytryptamine receptor 6 (Homo sapiens, UniProt P50406); assay: Binding affinity against human 5-hydroxytryptamine 6 receptor
Chain of 5-hydroxytryptamine receptor 6 (P50406 whole entry): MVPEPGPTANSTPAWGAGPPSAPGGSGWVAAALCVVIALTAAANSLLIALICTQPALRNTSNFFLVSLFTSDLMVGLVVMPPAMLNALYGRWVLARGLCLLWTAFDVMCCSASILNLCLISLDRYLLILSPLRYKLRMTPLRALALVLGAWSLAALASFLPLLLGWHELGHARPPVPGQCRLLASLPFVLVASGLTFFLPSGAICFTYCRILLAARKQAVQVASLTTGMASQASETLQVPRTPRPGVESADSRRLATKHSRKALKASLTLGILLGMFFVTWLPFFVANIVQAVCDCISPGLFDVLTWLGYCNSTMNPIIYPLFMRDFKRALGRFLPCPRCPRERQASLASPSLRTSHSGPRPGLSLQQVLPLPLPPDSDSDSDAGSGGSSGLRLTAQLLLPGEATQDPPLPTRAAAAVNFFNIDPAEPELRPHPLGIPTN

[2] = molecular target: 5-hydroxytryptamine receptor 1B (Homo sapiens, UniProt P28222); assay: Compound was evaluated for binding affinity against human cloned 5-hydroxytryptamine 1B receptor in CHO cells using [3H]5-HT as the radioligand; assay type: cell-based
Chain of 5-hydroxytryptamine receptor 1B (P28222 whole entry): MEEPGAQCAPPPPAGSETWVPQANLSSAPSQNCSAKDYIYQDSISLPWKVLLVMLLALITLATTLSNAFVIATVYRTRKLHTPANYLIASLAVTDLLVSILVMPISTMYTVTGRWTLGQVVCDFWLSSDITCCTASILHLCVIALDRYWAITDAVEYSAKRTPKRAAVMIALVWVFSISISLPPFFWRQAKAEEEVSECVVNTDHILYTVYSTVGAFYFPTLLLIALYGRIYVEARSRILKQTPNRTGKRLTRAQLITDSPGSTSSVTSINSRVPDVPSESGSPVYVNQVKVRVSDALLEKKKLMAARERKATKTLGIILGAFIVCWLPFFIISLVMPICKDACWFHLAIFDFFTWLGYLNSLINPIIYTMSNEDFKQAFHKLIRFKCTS
Summary of the method: (§1)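 Radioligand binding to human cloned receptors: 5-HT1A in HEK 293 cells with [3H]-8-OH-DPAT; 5-HT1B and 5-HT1E in CHO cells with [3H]-5-HT; 5-HT2B in HEK 293 cells with [3H]-5-HT; D2 and D3 in CHO cells with [125I]-iodosulpride. Values are the mean of at least two determinations, each within 0.2 log unit of the mean.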

[3] = molecular target: 5-hydroxytryptamine receptor 1D (Homo sapiens, UniProt P28221); assay: Compound was evaluated for binding affinity against human cloned 5-hydroxytryptamine 1D receptor in CHO cells using [3H]5-HT as the radioligand; assay type: cell-based
Chain of 5-hydroxytryptamine receptor 1D (P28221 whole entry): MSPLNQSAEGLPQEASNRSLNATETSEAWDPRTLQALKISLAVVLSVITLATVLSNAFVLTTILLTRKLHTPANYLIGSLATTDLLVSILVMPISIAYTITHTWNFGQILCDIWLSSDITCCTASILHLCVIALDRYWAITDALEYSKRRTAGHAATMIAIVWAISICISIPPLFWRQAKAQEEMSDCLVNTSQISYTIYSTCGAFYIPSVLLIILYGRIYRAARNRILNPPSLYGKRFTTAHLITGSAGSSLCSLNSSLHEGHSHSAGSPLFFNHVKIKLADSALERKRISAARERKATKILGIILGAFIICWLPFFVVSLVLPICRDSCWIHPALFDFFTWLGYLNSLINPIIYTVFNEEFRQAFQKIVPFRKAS

[4] = molecular target: 5-hydroxytryptamine receptor 1E (Homo sapiens, UniProt P28566); assay: Compound was evaluated for binding affinity against human cloned 5-hydroxytryptamine 1E receptor in CHO cells using [3H]5-HT as the radioligand; assay type: cell-based; summary of the method: as §1
Chain of 5-hydroxytryptamine receptor 1E (P28566 whole entry): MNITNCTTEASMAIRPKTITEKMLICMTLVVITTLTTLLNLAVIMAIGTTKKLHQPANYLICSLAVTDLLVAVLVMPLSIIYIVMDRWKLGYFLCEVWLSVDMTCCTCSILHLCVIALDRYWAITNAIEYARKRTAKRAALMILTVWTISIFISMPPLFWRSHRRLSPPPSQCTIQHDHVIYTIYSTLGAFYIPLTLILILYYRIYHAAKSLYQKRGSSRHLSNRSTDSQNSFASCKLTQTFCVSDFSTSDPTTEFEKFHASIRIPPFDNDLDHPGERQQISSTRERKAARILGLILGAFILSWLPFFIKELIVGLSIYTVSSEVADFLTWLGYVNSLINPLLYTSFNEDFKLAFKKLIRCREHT

[5] = molecular target: 5-hydroxytryptamine receptor 2A (Homo sapiens, UniProt P28223); assay: Compound was evaluated for binding affinity against human cloned 5-hydroxytryptamine 2A receptor in HEK 293 cells using [3H]ketanserin as the radioligand; assay type: cell-based, HEK293
Chain of 5-hydroxytryptamine receptor 2A (P28223 whole entry): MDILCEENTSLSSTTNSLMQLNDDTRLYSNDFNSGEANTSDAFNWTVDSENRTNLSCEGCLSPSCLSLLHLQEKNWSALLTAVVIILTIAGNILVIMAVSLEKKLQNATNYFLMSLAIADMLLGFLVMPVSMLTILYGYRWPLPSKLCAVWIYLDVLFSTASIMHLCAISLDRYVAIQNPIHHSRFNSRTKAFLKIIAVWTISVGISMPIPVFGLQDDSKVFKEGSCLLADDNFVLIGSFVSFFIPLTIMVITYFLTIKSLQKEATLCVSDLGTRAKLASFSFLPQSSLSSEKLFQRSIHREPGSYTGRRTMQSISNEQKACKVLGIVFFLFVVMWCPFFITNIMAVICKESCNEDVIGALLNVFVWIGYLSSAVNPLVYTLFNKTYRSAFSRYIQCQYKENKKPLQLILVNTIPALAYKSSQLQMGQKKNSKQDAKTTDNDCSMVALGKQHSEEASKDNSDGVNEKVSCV

[6] = molecular target: T1, 5-hydroxytryptamine receptor 1F (Homo sapiens, UniProt P30939); assay: Compound was evaluated for binding affinity against human cloned 5-hydroxytryptamine 1F receptor in CHO cells using [3H]-5-HT as the radioligand; assay type: cell-based
T1 sequence (P30939 whole entry): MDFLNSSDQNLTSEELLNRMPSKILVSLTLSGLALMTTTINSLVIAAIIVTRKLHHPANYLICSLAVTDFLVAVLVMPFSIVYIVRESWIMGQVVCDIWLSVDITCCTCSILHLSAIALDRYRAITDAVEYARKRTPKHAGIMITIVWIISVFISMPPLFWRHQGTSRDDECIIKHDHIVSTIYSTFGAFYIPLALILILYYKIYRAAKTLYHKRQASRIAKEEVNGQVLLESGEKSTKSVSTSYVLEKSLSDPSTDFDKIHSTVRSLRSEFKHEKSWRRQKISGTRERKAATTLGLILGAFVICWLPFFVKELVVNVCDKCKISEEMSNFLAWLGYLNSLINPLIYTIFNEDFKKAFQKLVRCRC

[7] = molecular target: T2, 5-hydroxytryptamine receptor 2C (Homo sapiens, UniProt P28335); assay: Compound was evaluated for binding affinity against human cloned 5-hydroxytryptamine 2C receptor in HEK 293 cells using [3H]mesulergine as the radioligand; assay type: cell-based, HEK293
T2 sequence (P28335 whole entry): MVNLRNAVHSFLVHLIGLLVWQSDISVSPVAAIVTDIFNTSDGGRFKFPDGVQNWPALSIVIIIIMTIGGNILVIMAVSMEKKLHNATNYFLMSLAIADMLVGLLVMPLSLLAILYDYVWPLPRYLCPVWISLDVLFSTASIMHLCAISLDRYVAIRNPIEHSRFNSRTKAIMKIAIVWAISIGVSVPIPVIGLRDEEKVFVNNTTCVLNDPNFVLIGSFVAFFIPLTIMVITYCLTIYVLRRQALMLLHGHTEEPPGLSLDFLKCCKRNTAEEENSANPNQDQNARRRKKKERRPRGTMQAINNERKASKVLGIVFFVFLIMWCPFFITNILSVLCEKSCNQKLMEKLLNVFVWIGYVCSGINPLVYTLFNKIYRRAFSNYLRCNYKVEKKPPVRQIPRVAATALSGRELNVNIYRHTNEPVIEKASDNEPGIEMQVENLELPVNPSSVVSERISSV

[8] = molecular target: 5-hydroxytryptamine receptor 2B (Homo sapiens, UniProt P41595); assay: Compound was evaluated for binding affinity against human cloned 5-HT2B receptor in HEK 293 cells using [3H]5-HT as the radioligand; assay type: cell-based, HEK293; summary of the method: as §1
Chain of 5-hydroxytryptamine receptor 2B (P41595 whole entry): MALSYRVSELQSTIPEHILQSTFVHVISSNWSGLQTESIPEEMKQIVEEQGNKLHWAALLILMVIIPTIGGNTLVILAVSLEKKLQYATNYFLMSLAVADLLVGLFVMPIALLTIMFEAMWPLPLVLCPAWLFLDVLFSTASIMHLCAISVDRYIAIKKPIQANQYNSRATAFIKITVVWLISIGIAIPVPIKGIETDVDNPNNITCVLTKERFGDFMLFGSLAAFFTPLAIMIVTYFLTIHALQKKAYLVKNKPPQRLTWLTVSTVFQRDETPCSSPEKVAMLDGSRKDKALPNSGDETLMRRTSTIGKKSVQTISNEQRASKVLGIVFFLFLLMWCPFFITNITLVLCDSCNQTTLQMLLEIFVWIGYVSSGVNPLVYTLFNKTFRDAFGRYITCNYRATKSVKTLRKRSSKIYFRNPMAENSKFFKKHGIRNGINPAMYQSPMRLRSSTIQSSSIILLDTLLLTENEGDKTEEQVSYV

[9] = molecular target: 5-hydroxytryptamine receptor 4 (Homo sapiens, UniProt Q13639); assay: Compound was evaluated for the binding affinity against human cloned 5-hydroxytryptamine 4 receptor in HeLa cells using [3H]-LSD as the radioligand; assay type: cell-based
Chain of 5-hydroxytryptamine receptor 4 (Q13639 whole entry): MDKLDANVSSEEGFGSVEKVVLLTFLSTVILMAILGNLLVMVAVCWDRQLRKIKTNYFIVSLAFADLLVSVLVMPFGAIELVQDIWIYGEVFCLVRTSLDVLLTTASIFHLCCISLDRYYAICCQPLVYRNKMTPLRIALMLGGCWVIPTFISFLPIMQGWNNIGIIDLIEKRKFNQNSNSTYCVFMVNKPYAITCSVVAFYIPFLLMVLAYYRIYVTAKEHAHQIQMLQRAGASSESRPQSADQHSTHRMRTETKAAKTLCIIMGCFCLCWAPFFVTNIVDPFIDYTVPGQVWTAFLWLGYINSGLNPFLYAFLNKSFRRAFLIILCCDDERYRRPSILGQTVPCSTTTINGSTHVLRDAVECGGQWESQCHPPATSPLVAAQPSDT

[10] = molecular target: 5-hydroxytryptamine receptor 7 (Homo sapiens, UniProt P34969); assay: Compound was evaluated for binding affinity against human cloned 5-hydroxytryptamine 7 receptor in HEK 293 cells using [3H]5-CT as the radioligand (n=3); assay type: cell-based, HEK293
Chain of 5-hydroxytryptamine receptor 7 (P34969 whole entry): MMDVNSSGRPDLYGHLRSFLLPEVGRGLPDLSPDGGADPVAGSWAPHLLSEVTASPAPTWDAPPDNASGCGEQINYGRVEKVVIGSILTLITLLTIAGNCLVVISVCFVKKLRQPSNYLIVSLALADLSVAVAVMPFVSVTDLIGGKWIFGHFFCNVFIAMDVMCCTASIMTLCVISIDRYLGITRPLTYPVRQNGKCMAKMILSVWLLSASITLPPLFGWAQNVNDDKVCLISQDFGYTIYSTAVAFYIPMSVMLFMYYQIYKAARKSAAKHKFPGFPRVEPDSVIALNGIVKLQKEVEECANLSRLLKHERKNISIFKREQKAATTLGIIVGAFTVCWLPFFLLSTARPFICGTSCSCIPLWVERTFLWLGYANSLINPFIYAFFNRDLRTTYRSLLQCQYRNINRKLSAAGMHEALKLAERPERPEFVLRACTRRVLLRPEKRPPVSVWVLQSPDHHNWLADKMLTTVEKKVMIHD

[11] = molecular target: T3, Alpha-1B adrenergic receptor (Homo sapiens, UniProt P35368); assay: Compound was evaluated for binding affinity against Alpha-1B adrenergic receptor
T3 sequence (P35368 whole entry): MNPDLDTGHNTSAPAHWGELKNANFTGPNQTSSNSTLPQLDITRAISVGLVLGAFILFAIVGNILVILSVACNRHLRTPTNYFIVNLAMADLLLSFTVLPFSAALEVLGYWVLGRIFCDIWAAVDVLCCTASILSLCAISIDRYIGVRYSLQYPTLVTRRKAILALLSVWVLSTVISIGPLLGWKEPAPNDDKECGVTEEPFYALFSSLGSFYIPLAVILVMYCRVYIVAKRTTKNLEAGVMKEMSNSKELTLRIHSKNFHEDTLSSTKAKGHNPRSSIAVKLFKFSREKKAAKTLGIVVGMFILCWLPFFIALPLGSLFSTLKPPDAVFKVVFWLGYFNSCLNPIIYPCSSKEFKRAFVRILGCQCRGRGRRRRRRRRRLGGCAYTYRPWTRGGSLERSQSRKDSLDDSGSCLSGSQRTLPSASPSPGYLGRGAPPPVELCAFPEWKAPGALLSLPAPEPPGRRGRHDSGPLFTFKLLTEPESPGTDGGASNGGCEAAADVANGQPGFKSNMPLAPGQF

D(3) dopamine receptor = D(3) dopamine receptor (Homo sapiens, UniProt P35462); assay: Compound was evaluated for binding affinity against Dopamine receptor D3 in CHO cells using [125I]iodosulpiride as the radioligand; assay type: cell-based; summary of the method: as §1
Chain of D(3) dopamine receptor (P35462 whole entry): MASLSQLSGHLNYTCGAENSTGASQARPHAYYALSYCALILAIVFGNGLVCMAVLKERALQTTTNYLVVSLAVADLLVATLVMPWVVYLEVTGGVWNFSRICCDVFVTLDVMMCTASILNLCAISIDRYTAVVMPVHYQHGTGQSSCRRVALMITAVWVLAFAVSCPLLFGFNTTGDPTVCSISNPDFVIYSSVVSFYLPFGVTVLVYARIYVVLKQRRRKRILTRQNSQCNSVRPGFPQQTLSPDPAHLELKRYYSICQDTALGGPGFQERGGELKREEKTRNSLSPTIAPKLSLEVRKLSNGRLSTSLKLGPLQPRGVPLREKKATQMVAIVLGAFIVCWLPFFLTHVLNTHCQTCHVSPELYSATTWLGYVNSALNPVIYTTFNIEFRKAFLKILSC

D(2) dopamine receptor = D(2) dopamine receptor (Homo sapiens, UniProt P14416); assay: Compound was evaluated for binding affinity against Dopamine receptor D2 in CHO cells using [125I]iodosulpiride as the radioligand; assay type: cell-based; summary of the method: as §1
Chain of D(2) dopamine receptor (P14416 whole entry): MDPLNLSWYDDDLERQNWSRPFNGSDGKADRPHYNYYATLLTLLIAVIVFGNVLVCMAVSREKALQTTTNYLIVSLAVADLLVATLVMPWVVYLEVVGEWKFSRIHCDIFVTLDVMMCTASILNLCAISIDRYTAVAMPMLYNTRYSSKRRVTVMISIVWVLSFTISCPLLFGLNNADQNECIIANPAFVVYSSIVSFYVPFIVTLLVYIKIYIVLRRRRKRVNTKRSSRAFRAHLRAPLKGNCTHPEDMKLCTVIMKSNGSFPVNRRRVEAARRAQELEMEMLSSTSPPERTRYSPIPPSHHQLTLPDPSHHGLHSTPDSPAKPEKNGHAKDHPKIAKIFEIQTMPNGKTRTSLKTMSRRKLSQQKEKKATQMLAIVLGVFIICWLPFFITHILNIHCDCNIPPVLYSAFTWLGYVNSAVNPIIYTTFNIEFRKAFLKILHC

[12] = molecular target: T4, 5-hydroxytryptamine receptor 1A (Homo sapiens, UniProt P08908); assay: Compound was evaluated for binding affinity against human cloned 5-hydroxytryptamine 1A receptor in HEK 293 cells using [3H]8-OH-DPAT as the radioligand; assay type: cell-based, HEK293; summary of the method: as §1
T4 sequence (P08908 whole entry): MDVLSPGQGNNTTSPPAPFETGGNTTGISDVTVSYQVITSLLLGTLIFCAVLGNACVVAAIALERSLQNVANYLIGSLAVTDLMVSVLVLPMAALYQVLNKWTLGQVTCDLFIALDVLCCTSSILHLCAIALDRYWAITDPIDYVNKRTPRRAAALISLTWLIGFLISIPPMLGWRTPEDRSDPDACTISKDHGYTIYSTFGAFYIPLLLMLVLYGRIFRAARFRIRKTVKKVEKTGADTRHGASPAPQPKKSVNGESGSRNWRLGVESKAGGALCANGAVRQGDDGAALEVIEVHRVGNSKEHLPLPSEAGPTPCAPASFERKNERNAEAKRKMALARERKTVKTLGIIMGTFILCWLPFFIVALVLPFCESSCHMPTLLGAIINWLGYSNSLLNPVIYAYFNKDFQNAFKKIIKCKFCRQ

[13] = Plasma Clearance measured at steady-state following iv infusion at 0.6 mg/kg/h in rats; assay type: ADME, organism-based; set-up: route intravenous; settings: rat, 0.6 mg/kg/h infusion
Rattus norvegicus = species: Rattus norvegicus; assay: Blood: Brain distribution ratio is determined in rat; assay type: ADME, organism-based
Summary of the method: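 Rats received iv infusion for 8 h, and the brain:blood ratio was taken at steady state.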

[14] = Bioavailability in rat (dose 3 mg/kg in 1% methylcellulose ); assay type: ADME, organism-based; settings: in vivo
Summary of the method: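 Oral suspension dose of 3 mg/kg in 1% methylcellulose (v/v) aq to rats (n=3). Blood levels were measured by LC/MS/MS to derive AUC/dose and bioavailability.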

SMILES: COc1ccc(S(=O)(=O)Nc2cc(Cl)cc(Br)c2Cl)cc1N1CCNCC1
- pKi [1]: 8.70

SMILES: COc1ccc(S(=O)(=O)Nc2cccc(Br)c2)cc1N1CCNCC1
- pKi [1]: 8.90

- pKi [1]: 7.60
SMILES: COc1ccc(S(=O)(=O)Nc2ccc(Cl)cc2C(F)(F)F)cc1N1CCNCC1

SMILES: COc1ccc(S(=O)(=O)N2CCc3ccc(I)cc32)cc1N1CCNCC1
- pKi [2]: 5.90
- pKi [3]: 6.70
- pKi [4]: < 5.00
- pKi [5]: < 5.40
- pKi [6]: < 5.10
- pKi [7]: 6.20
- pKi [8]: 6.20
- pKi [9]: 5.40
- pKi [10]: 9.50
- pKi [1]: 9.50
- pKi [11]: 6.00
- pKi (D(3) dopamine receptor): 6.00
- pKi (D(2) dopamine receptor): 5.60
- pKi [12]: 6.30

SMILES: COc1ccc(S(=O)(=O)Nc2cc(Cl)cc(Cl)c2Br)cc1N1CCNCC1
- pKi [1]: 8.50

SMILES: COc1ccc(S(=O)(=O)Nc2ccccc2C(C)C)cc1N1CCNCC1
- pKi [1]: 9.00
- clearance [13]: 52 mL/min/kg

- clearance [13]: 83 mL/min/kg
SMILES: COc1ccc(S(=O)(=O)N2CCc3cccc(Cl)c3C2)cc1N1CCNCC1

- pKi [1]: 9.50
SMILES: COc1ccc(S(=O)(=O)N2CCCc3ccc(Br)cc32)cc1N1CCNCC1

SMILES: COc1ccc(S(=O)(=O)Nc2cccc(Cl)c2)cc1N1CCNCC1
- pKi [1]: 8.90

- clearance [13]: 76 mL/min/kg
SMILES: COc1ccc(S(=O)(=O)N2CCc3c(Cl)ccc(Cl)c3C2)cc1N1CCNCC1

SMILES: COc1ccc(S(=O)(=O)Nc2cc(Br)ccc2Br)cc1N1CCNCC1
- pKi [2]: < 5.30
- pKi [3]: < 5.80
- pKi [4]: < 5.00
- pKi [5]: < 5.00
- pKi [6]: < 5.00
- pKi [7]: < 5.30
- pKi [8]: < 5.50
- pKi [9]: 5.50
- pKi [1]: 9.00
- Distribution ratio (Rattus norvegicus): 0.38
- bioavailability [14]: 20%
- clearance [13]: 43 mL/min/kg
- pKi [11]: < 5.70
- pKi (D(3) dopamine receptor): < 5.30
- pKi (D(2) dopamine receptor): < 5.00
- pKi [12]: < 5.50

SMILES: COc1ccc(S(=O)(=O)Nc2ccc(I)cc2)cc1N1CCNCC1
- pKi [1]: 8.70

SMILES: COc1ccc(S(=O)(=O)N2CCc3cc(I)ccc32)cc1N1CCNCC1
- pKi [1]: 8.40

- pKi [1]: 9.10
SMILES: COc1ccc(S(=O)(=O)N2c3ccccc3CC2(C)C)cc1N1CCNCC1

SMILES: COc1ccc(S(=O)(=O)Nc2cc(Br)cc(Br)c2F)cc1N1CCNCC1
- pKi [1]: 8.60

SMILES: COc1ccc(S(=O)(=O)Nc2c(F)cc(Br)cc2F)cc1N1CCNCC1
- pKi [1]: 6.80

SMILES: COc1ccc(S(=O)(=O)Nc2cc(I)ccc2C)cc1N1CCNCC1
- pKi [1]: 9.10

- pKi [1]: 8.70
SMILES: COc1cc(Cl)c(C)cc1NS(=O)(=O)c1ccc(OC)c(N2CCNCC2)c1

SMILES: COc1ccc(S(=O)(=O)Nc2ccc(C)cc2Br)cc1N1CCNCC1
- pKi [1]: 8.10
